Source: ChEMBL document CHEMBL4699593, “Identification of 2,4-Disubstituted Imidazopyridines as Hemozoin Formation Inhibitors with Fast-Killing Kinetics and In Vivo Efficacy in the Plasmodium falciparum NSG Mouse Model” (J Med Chem, 2020)
pIC50: −log10 of the molar value. The source made the active and inactive calls. The rule behind the calls is not given here.

Tests used:
Plasmodium falciparum [1] = test: Antiplasmodial activity against multidrug-resistant asexual blood stage Plasmodium falciparum K1 strain assessed as reduction in parasite growth after 72 hrs by NBT reagent based LDH assay; assay type: functional, organism-based; settings: K1, 72 h
How it was run: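 Asexual blood-stage K1 (multidrug-resistant) parasites were read out by the parasite lactate dehydrogenase (pLDH) assay. […] Most individual values varied less than 2× (maximum 3×).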

CHO = test: Cytotoxicity against CHO cells assessed as reduction in cell viability by MTT assay; assay type: cell-based, Cricetulus griseus; settings: chinese hamster
How it was run: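 Cytotoxicity was measured in Chinese hamster ovary (CHO) cells and reported as CC50. The selectivity index is CC50 divided by NF54 IC50.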

[2] = target: Voltage-gated inwardly rectifying potassium channel KCNH2 (Homo sapiens, UniProt Q12809); test: Inhibition of human ERG by patch clamp method
Plasmodium berghei = test: Antiplasmodial activity against luciferase-expressing Plasmodium berghei sporozoites liver stage infected in human HepG2 cells expressing GFP-CD81 fusion protein incubated for 48 hrs by luciferase reporter gene based bioluminescence assay; assay type: functional, organism-based; settings: HepG2, 48 h
How it was run: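 Liver-stage activity was measured in vitro with rodent P. berghei sporozoites. Values are the mean of 3 technical replicates from the luciferase assay; individual values varied less than 2×.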

Plasmodium falciparum [3] = test: Antiplasmodial activity against early ring-stage synchronized Plasmodium falciparum assessed as decrease in hemozoin formation after 32 hrs by Giemsa-staining based haemocytometric counting method; assay type: functional, organism-based
[4] = AUC (0 to t) in Balb/C mouse at 2 mg/kg, iv by LC-MS/MS analysis; assay type: ADME, organism-based; parameters: dose 2 mg/kg; settings: in vivo
How it was run: (§1)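 Healthy Balb/c mice dosed i.v. or orally. Parameters come from non-compartmental analysis of compound concentration over time. […] Clearance is blood clearance (CL_b).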

[5] = Oral bioavailability in Balb/C mouse at 20 mg/kg by LC-MS/MS analysis; assay type: ADME, organism-based; settings: in vivo
How it was run: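 Healthy Balb/c mice were given the compound i.v. or orally. Parameters come from non-compartmental analysis: AUC from 0 h to t_last, blood clearance, volume at steady state, terminal half-life, Tmax. Oral bioavailability F is derived from the i.v. and p.o. data.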

[6] = Tmax in Plasmodium falciparum 3D70087/N9 infected NSG mouse at 1.5 mg/kg, po by LC-MS/MS analysis; assay type: ADME, organism-based; settings: in vivo
How it was run: (§2)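 P. falciparum-infected NSG mice received escalating single oral doses of 1.5, 5, 15, 50 and 100 mg/kg.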

[7] = Tmax in Plasmodium falciparum 3D70087/N9 infected NSG mouse at 50 mg/kg, po by LC-MS/MS analysis; assay type: ADME, organism-based; settings: in vivo; how it was run: as §2
[8] = Tmax in Plasmodium falciparum 3D70087/N9 infected NSG mouse at 100 mg/kg, po by LC-MS/MS analysis; assay type: ADME, organism-based; settings: in vivo; how it was run: as §2
[9] = Cmax in Plasmodium falciparum 3D70087/N9 infected NSG mouse at 1.5 mg/kg, po by LC-MS/MS analysis; assay type: ADME, organism-based; parameters: route oral, dose 1.5 mg/kg; settings: in vivo
How it was run: (§3)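 Oral (PO) dosing of NSG (NODscidIL2Rγnull) mice infected with P. falciparum. Cmax and AUC0–24 are taken from the infected-mouse PK analysis and are also expressed divided by dose.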

[10] = Cmax in Plasmodium falciparum 3D70087/N9 infected NSG mouse at 15 mg/kg, po by LC-MS/MS analysis; assay type: ADME, organism-based; parameters: route oral, dose 15 mg/kg; settings: in vivo; how it was run: as §3
[11] = Cmax in Plasmodium falciparum 3D70087/N9 infected NSG mouse at 50 mg/kg, po by LC-MS/MS analysis; assay type: ADME, organism-based; parameters: route oral, dose 50 mg/kg; settings: in vivo; how it was run: as §3
[12] = AUC (0 to 24 hrs) in Plasmodium falciparum 3D70087/N9 infected NSG mouse at 1.5 mg/kg, po by LC-MS/MS analysis; assay type: ADME, organism-based; parameters: time < 24 hr, route oral, dose 1.5 mg/kg; settings: in vivo; how it was run: as §3
[13] = AUC (0 to 24 hrs) in Plasmodium falciparum 3D70087/N9 infected NSG mouse at 5 mg/kg, po by LC-MS/MS analysis; assay type: ADME, organism-based; parameters: time < 24 hr, route oral, dose 5 mg/kg; settings: in vivo; how it was run: as §3
[14] = AUC (0 to 24 hrs) in Plasmodium falciparum 3D70087/N9 infected NSG mouse at 50 mg/kg, po by LC-MS/MS analysis; assay type: ADME, organism-based; parameters: time < 24 hr, route oral, dose 50 mg/kg; settings: in vivo; how it was run: as §3
[15] = AUC (0 to 24 hrs) in Plasmodium falciparum 3D70087/N9 infected NSG mouse at 100 mg/kg, po by LC-MS/MS analysis; assay type: ADME, organism-based; parameters: time < 24 hr, route oral, dose 100 mg/kg; settings: in vivo; how it was run: as §3
[16] = AUC (0 to 24 hrs) in Plasmodium falciparum 3D70087/N9 infected NSG mouse at 200 mg/kg, po by LC-MS/MS analysis; assay type: ADME, organism-based; parameters: time < 24 hr, route oral, dose 200 mg/kg; settings: in vivo; how it was run: as §3
Plasmodium falciparum [17] = test: Antimalarial activity against Plasmodium falciparum 3D70087/N9 infected in NOD-SCID IL2Rgamma null mouse assessed as parasitemia at 50 mg/kg, po qd administered for 4 days measured on day 6 post-infection by microscopy based flow cytometry; assay type: functional, organism-based; settings: time 4.0 day
How it was run: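 NSG mice were infected with P. falciparum and given oral compound once daily for 4 days at 50 mg/kg, starting three days after inoculation. Parasitemia was followed to day 6 post-infection against the limit of detection.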

Plasmodium falciparum [18] = test: Antimalarial activity against Plasmodium falciparum 3D70087/N9 infected in NOD-SCID IL2Rgamma null mouse assessed as parasitemia at 100 mg/kg, po qd administered for 4 days measured on day 6 post-infection by microscopy based flow cytometry; assay type: functional, organism-based; settings: time 4.0 day
[19] = Drug metabolism in mouse blood assessed as N-demethylation by LC-MS/MS analysis; assay type: ADME, tissue-based
[20] = AUC in Plasmodium falciparum infected NSG mouse at 62 mg/kg, po by LC-MS/MS analysis; assay type: ADME, organism-based; parameters: dose 62 mg/kg; settings: in vivo
Plasmodium falciparum [21] = test: Antimalarial activity against asexual blood stage Plasmodium falciparum assessed as reduction in parasitemia by measuring lag time at 10 times IC50; assay type: functional
[22] = Dose normalized Cmax in Plasmodium falciparum 3D70087/N9 infected NSG mouse at 1.5 mg/kg, po by LC-MS/MS analysis; assay type: ADME, organism-based; settings: in vivo; how it was run: as §3
[23] = Dose normalized Cmax in Plasmodium falciparum 3D70087/N9 infected NSG mouse at 100 mg/kg, po by LC-MS/MS analysis; assay type: ADME, organism-based; settings: in vivo; how it was run: as §3
[24] = Dose normalized AUC (0 to 24 hrs) in Plasmodium falciparum 3D70087/N9 infected NSG mouse at 1.5 mg/kg, po by LC-MS/MS analysis; assay type: ADME, organism-based; settings: in vivo; how it was run: as §3
[25] = Dose normalized AUC (0 to 24 hrs) in Plasmodium falciparum 3D70087/N9 infected NSG mouse at 100 mg/kg, po by LC-MS/MS analysis; assay type: ADME, organism-based; settings: in vivo; how it was run: as §3
[26] = Dose normalized AUC (0 to 24 hrs) in Plasmodium falciparum 3D70087/N9 infected NSG mouse at 200 mg/kg, po by LC-MS/MS analysis; assay type: ADME, organism-based; settings: in vivo; how it was run: as §3
[27] = Dose normalized AUC (0 to 24 hrs) in Balb/c mouse at 20 mg/kg, po by LC-MS/MS analysis; assay type: ADME, organism-based; settings: in vivo; how it was run: as §1
Plasmodium falciparum [28] = test: Antiplasmodial activity against early stage (I to III) Plasmodium falciparum NF54 gametocytes at 5 uM incubated for 48 hrs under hypoxia condition by luciferase reporter gene assay relative to control; assay type: functional
[29] = Lipophilicity, log D of compound at pH 7.4; assay type: physicochemical; settings: buffer
[30] = Tmax in Plasmodium falciparum 3D70087/N9 infected NSG mouse at 5 mg/kg, po by LC-MS/MS analysis; assay type: ADME, organism-based; settings: in vivo; how it was run: as §2
[31] = Tmax in Plasmodium falciparum 3D70087/N9 infected NSG mouse po by LC-MS/MS analysis; settings: in vivo

Sequence of Voltage-gated inwardly rectifying potassium channel KCNH2 (Q12809 whole entry, the tested form may be a part): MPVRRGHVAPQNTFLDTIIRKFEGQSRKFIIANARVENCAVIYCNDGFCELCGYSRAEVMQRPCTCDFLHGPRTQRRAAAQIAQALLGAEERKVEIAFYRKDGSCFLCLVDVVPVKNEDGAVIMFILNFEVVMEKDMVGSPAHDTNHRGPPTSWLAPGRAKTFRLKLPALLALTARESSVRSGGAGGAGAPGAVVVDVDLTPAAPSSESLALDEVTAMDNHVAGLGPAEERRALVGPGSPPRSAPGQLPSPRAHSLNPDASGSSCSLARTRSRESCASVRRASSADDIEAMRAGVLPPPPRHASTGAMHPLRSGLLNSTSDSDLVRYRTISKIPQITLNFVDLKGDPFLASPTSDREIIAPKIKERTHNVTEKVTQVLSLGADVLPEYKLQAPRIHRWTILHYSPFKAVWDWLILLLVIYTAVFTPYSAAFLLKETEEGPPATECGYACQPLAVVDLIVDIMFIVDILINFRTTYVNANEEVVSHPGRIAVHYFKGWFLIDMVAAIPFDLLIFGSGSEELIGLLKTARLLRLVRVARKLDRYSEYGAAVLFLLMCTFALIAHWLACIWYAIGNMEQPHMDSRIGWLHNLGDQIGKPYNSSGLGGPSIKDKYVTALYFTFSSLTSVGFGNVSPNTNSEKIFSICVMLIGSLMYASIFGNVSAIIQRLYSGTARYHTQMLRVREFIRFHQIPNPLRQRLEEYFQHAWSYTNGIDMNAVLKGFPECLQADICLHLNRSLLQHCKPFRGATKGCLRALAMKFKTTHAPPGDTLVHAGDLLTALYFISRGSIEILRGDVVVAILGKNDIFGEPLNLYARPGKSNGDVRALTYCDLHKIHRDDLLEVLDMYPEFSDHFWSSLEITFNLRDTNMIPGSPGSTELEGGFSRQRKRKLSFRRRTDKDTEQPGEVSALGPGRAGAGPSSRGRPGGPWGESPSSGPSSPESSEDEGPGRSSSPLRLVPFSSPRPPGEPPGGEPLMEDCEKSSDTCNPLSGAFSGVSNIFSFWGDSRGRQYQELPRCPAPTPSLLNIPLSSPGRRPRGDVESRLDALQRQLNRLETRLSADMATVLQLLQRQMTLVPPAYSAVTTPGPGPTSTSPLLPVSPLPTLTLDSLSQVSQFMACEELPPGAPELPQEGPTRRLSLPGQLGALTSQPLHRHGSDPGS

## CN1CCN(CC2CCN(c3nccc4[nH]c(-c5cc(F)cc(F)c5)nc34)CC2)CC1
Plasmodium falciparum [1]
  pIC50: 7.39
CHO
  CC50: 23 µM
[2]
  pIC50: < 4.52
Plasmodium berghei
  pIC50: 4.85
Plasmodium falciparum [3]
  Activity: Active
[4]
  AUCt: 2.42 µM·h
[5]
  bioavailability: 83%
[6]
  Tmax: 1.5 h
[7]
  Tmax: 12.5 h
[8]
  Tmax: 1 h
[9]
  Cmax: 40 nM
[10]
  Cmax: 810 nM
[11]
  Cmax: 2840 nM
[12]
  AUC: 46 µM·min
[13]
  AUC: 170 µM·min
[14]
  AUC: 2856 µM·min
[15]
  AUC: 5142 µM·min
[16]
  AUC(0-t) at 24 h: 51.7 µM·h
Plasmodium falciparum [17]
  Activity: Below limit of detection
Plasmodium falciparum [18]
  Activity: Below limit of detection
[19]
  Drug metabolism: Metabolite_Detected
[20]
  AUC: 58.3 µM·h
Plasmodium falciparum [21]
  Time: 0 h
[22]
  Cmax/dose: 0.03 µM·kg/mg
[23]
  Cmax/dose: 0.07 µM·kg/mg
[24]
  AUC/dose: 31 µM·kg·min/mg
[25]
  AUC/dose: 51 µM·kg·min/mg
[26]
  AUC/dose: 62 µM·kg·min/mg
[27]
  AUC/dose: 60 µM·kg·min/mg
Plasmodium falciparum [28]
  inhibition at 5 µM: < 50%
[29]
  logD: 2.6
[30]
  Tmax: 2.5 h
[31]
  Tmax: 4 h
